A word on the IC50: it is the concentration that inhibits the measured activity by half.

Active and inactive are the calls of the source. The rule behind the calls is not given here.

For data set [1], the system named is Trypanosoma cruzi. As to the kind of experiment: Induction of ultrastructural modifications in Trypanosoma cruzi Maracay at IC25 level incubated for 96 hrs by transmission electron microscopy. Format: functional, organism-based. An outline of the steps: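 Maracay epimastigotes at 5 × 10^5 cells/mL exposed at IC25 for 96 h. Pellets washed in PBS, fixed in 2% paraformaldehyde/glutaraldehyde in 0.05 M cacodylate (pH 7.4) for 4 h at 4 °C, then examined by TEM.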

The nature of data set [2]: Selectivity index, ratio of IC50 for SOD1 in human erythrocytes to IC50 for Trypanosoma cruzi IRHOD/VO/2008/SN3 epimastigotes Iron superoxide dismutase. The class given is cell-based.
Data set [3] concerns the target Superoxide dismutase [Cu-Zn] (Homo sapiens, UniProt P00441). As to the kind of experiment: Inhibition of SOD1 in human erythrocytes by spectrophotometry. The class given is cell-based. Put shortly: (§1)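 Enzyme from sonicated parasites in STE buffer, pH 7.8, or human erythrocyte CuZn-SOD. Activity measured as NBT reduction by superoxide (Beyer–Fridovich): methionine, NBT, Triton X-100 and riboflavin, with A560 read before and after 10 min of light. Compounds tested at 1–100 μM. Mean of five; IC50 by linear regression from Kc.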

Data set [4] is described as follows: Inhibition of Trypanosoma cruzi IRHOD/VO/2008/SN3 epimastigotes Iron superoxide dismutase by spectrophotometry. Put shortly: as §1
Data set [5] concerns Trypanosoma cruzi. As to the kind of experiment: Antitrypanosomal activity against Trypanosoma cruzi IRHOD/VO/2008/SN3 metacyclic forms infected in african green monkey Vero cells assessed as inhibition of trypomastigotes level at IC25 level 0.5 to 10 days. The class given is functional. An outline of the steps:
(§2)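 Vero cells in RPMI infected with metacyclic forms at 10:1. Compounds added at IC25 immediately after infection for 12 h at 37 °C, 5% CO2, then washed off. Cultures grown 10 days with fresh medium every 48 h. Giemsa slides scored for % infected cells and amastigotes per cell (>100 cells); trypomastigotes in medium counted. Mean of four.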

Data set [6] concerns Trypanosoma cruzi. As to the kind of experiment: Antitrypanosomal activity against Trypanosoma cruzi IRHOD/VO/2008/SN3 metacyclic forms infected in african green monkey Vero cells assessed as inhibition of intracellular amastigotes replication at IC25 level 0.5 to 10 days. The class given is functional. Put shortly:
as §2

Data set [7] has as its system Trypanosoma cruzi. As to the kind of experiment: Antitrypanosomal activity against Trypanosoma cruzi IRHOD/VO/2008/SN3 metacyclic forms infected in african green monkey Vero cells assessed as inhibition of infection rate at IC25 level 0.5 to 10 days. Format: functional. Put shortly: as §2
Data set [8] can be described thus: Selectivity index, ratio of IC50 for african green monkey Vero cells to IC50 for Trypanosoma cruzi IRHOD/VO/2008/SN3 blood trypomastigotes. Format: toxicity, cell-based. To be noted: Vero cells versus Trypanosoma cruzi blood trypomastigotes, read-out: Ratio IC50.
Data set [9] in a line: Selectivity index, ratio of IC50 for african green monkey Vero cells to IC50 for Trypanosoma cruzi IRHOD/VO/2008/SN3 intracellular amastigotes. The class given is toxicity, cell-based. As to conditions: read-out: Ratio IC50.
Data set [10] can be described thus: Selectivity index, ratio of IC50 for african green monkey Vero cells to IC50 for Trypanosoma cruzi IRHOD/VO/2008/SN3 axenic amastigotes. Format: toxicity, cell-based. As to conditions: Vero cells versus Trypanosoma cruzi axenic amastigotes, read-out: Ratio IC50.
Data set [11] is described as follows: Selectivity index, ratio of IC50 for african green monkey Vero cells to IC50 for Trypanosoma cruzi IRHOD/VO/2008/SN3 epimastigotes. The class given is toxicity, cell-based. To be noted: Vero cells versus Trypanosoma cruzi epimastigotes, read-out: Ratio IC50.
Data set [12] is described as follows: Toxicity against african green monkey Vero cells. Format: cell-based, Chlorocebus sabaeus.
The test system of data set [13] is Trypanosoma cruzi. As to the kind of experiment: Antitrypanosomal activity against Trypanosoma cruzi IRHOD/VO/2008/SN3 isolated from mouse blood trypomastigotes incubated for 24 hrs. To be noted: IRHOD/VO/2008/SN3, Blood. The class given is functional, organism-based. An outline of the steps:
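Blood from BALB/c mice 7 days post-infection, drawn by cardiac puncture into 3.8% citrate (7:3). Compounds in PBS at 10, 25 and 50 μM final, mixed with infected blood (~1 × 10^6 parasites/mL). Shaken 10 min at room temperature, held 24 h at 4 °C. Parasites counted at 1:100 dilution against a PBS control.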

Data set [14] deals with Trypanosoma cruzi. In words: Antitrypanosomal activity against Trypanosoma cruzi IRHOD/VO/2008/SN3 intracellular amastigotes infected in african green monkey Vero cells incubated for 72 hrs. Format: functional, organism-based. To be noted: IRHOD/VO/2008/SN3, Vero. Put shortly:
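Vero cells (1 × 10^4/well) grown 2 days on coverslips, then infected with metacyclic forms at 10:1 for 24 h at 37 °C. Extracellular parasites washed off. Compounds at 1–100 μM for 72 h in RPMI with 10% FBS. Amastigotes counted on methanol-fixed, Giemsa-stained slides against untreated cultures. Mean of four determinations; IC50.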

Data set [15] relates to Trypanosoma cruzi. As to the kind of experiment: Antitrypanosomal activity against Trypanosoma cruzi IRHOD/VO/2008/SN3 […] amastigotes infected in african green monkey Vero cells incubated for 72 hrs. Format: functional, organism-based. As to conditions: IRHOD/VO/2008/SN3, Vero.
Data set [16] relates to Trypanosoma cruzi. In words: Antitrypanosomal activity against Trypanosoma cruzi IRHOD/VO/2008/SN3 epimastigotes incubated for 72 hrs. As to conditions: IRHOD/VO/2008/SN3, 72 h.
Data set [17] has as its system Trypanosoma cruzi. In words: Effect on glucose metabolism in Trypanosoma cruzi IRHOD/VO/2008/SN3 epimastigotes assessed as excreted acetate level at IC25 level incubated for 96 hrs at 28 degC by [1H]NMR spectroscopy.
The test system of data set [18] is Trypanosoma cruzi. As to the kind of experiment: Effect on glucose metabolism in Trypanosoma cruzi IRHOD/VO/2008/SN3 epimastigotes assessed as excreted ethanol level at IC25 level incubated for 96 hrs at 28 degC by [1H]NMR spectroscopy.
Data set [19] deals with Trypanosoma cruzi. As to the kind of experiment: Effect on glucose metabolism in Trypanosoma cruzi IRHOD/VO/2008/SN3 epimastigotes assessed as excreted succinate level at IC25 level incubated for 96 hrs at 28 degC by [1H]NMR spectroscopy.
For data set [20], the system named is Trypanosoma cruzi. In words: Effect on glucose metabolism in Trypanosoma cruzi IRHOD/VO/2008/SN3 epimastigotes assessed as excreted L-alanine level at IC25 level incubated for 96 hrs at 28 degC by [1H]NMR spectroscopy.
In data set [21] the test system is Trypanosoma cruzi. As to the kind of experiment: Effect on glucose metabolism in Trypanosoma cruzi IRHOD/VO/2008/SN3 epimastigotes assessed as excreted L-lactate level at IC25 level incubated for 96 hrs at 28 degC by [1H]NMR spectroscopy.
For data set [22], the system named is Trypanosoma cruzi. In words: Antitrypanosomal activity against Trypanosoma cruzi IRHOD/VO/2008/SN3 metacyclic forms infected in BALB/c mouse model of chronic Chagas disease subjected to 3 cycles of immunosuppression with 50 mg/kg cyclophosphamide monohydrate for 3 consecutive weeks assessed as parasitemia reactivation level at 5 mg/kg/day, ip administered for 5 consecutive days starting on day 7 post infection until day 12 post infection and measured on day 150 post infection. The class given is functional. Put shortly:
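Female BALB/c mice (6–8 wk, 25–30 g), six per group, were infected ip with 5 × 10^5 metacyclic trypomastigotes from infected mouse blood and dosed ip daily on days 7–12 pi. From day 120 pi a subgroup got three 4-day cycles of cyclophosphamide 50 mg/kg, 3 days apart. Parasites were counted by Neubauer chamber the day after cycle three in 5 μL mandibular-vein blood (1:100 PBS). Reactivation was scored against the matching non-immunosuppressed group; three experiments.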

For data set [23], the system named is Trypanosoma cruzi. In words: Antitrypanosomal activity against Trypanosoma cruzi IRHOD/VO/2008/SN3 metacyclic forms infected in BALB/c mouse model of acute Chagas disease assessed as reduction parasitemia at 5 mg/kg/day, ip administered for 5 consecutive days starting on day 7 post infection until day 12 post infection and measured on day 25 post infection. The class given is functional, organism-based. Put shortly: (§3)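 Groups of six female BALB/c mice (6–8 weeks, 25–30 g) inoculated ip with 5 × 10^5 metacyclic trypomastigotes. Dosed ip at 5 or 15 mg/kg/day on days 7–12 pi; untreated infected controls. Mandibular-vein blood (5 μL in 495 μL PBS) counted every 3 days for 40 days in a Neubauer chamber, as parasites/mL.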

Data set [24] concerns Trypanosoma cruzi. As to the kind of experiment: Antitrypanosomal activity against Trypanosoma cruzi IRHOD/VO/2008/SN3 metacyclic forms infected in BALB/c mouse model of acute Chagas disease assessed as reduction parasitemia at 5 mg/kg/day, ip administered for 5 consecutive days starting on day 7 post infection until day 12 post infection and measured on day 40 post infection. Format: functional. Also on record: scale not given: the % may be the effect or the level left. As to conditions: route intraperitoneal. Put shortly: as §3

The nature of data set [25]: Toxicity in Trypanosoma cruzi IRHOD/VO/2008/SN3 metacyclic forms infected BALB/c mouse model of acute Chagas disease assessed as mortality incidence at 5 mg/kg/day, ip administered for 5 consecutive days starting on day 7 post infection until day 12 post infection and measured 40 days post infection. The class given is organism-based. Also on record: route intraperitoneal. As to conditions: BALB/c, in vivo, read-out: Activity. An outline of the steps: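 Female BALB/c mice (6–8 wk, 25–30 g), six per group, were infected ip with 5 × 10^5 metacyclic trypomastigotes from infected mouse blood. Once infection was confirmed, compound was given ip daily on days 7–12 pi. An infected untreated group served as control. Deaths were recorded during treatment, and parasitemia was counted in mandibular-vein blood every 3 days up to day 40 pi.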

The subject of data set [26] is Trypanosoma cruzi. As to the kind of experiment: Antitrypanosomal activity against Trypanosoma cruzi IRHOD/VO/2008/SN3 metacyclic forms infected in BALB/c mouse model of acute Chagas disease assessed as reduction parasitemia at 5 mg/kg/day, ip administered for 5 consecutive days starting on day 7 post infection until day 12 post infection and measured on day 15 to 20 post infection. Format: functional. Also on record: scale not given: the % may be the effect or the level left. As to conditions: route intraperitoneal. An outline of the steps:
as §3

Superoxide dismutase [Cu-Zn], sequence (P00441 whole entry): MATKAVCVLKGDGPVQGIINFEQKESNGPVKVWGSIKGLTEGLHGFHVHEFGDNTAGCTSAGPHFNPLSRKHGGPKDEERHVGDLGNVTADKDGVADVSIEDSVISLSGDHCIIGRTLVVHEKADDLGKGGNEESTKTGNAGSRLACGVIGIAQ

As to `c1ccc2c(NCCCn3ccnc3)nnc(NCCCn3ccnc3)c2c1`, in [1], the result was Active. Also, the Ratio IC50 in data set [2] came to 1.6. Besides, the IC50 in data set [3] came out at 66 µM; in [4] it was 41.7 µM; in [12], 302 µM; in data set [13], 16.9 µM; in data set [14] it was 16.6 µM; in data set [15], 12.4 µM. Moreover, the 50% inhibitory concentration (IC50) in [16] came out at 17.4 µM. Moreover, the “inhibition (INH)” value in [5] is listed as 57.8%; in [6] it was 41.1%; in data set [7] it was 51.5%. In addition, the selectivity ratio in [8] worked out at 17.8; in data set [9], 18.2; in data set [10], 24.2; in data set [11] it was 17.3. Besides, the Activity in [17] is -21%; in [21] it was -24%. Besides, the outcome in data set [18], in [19] and in data set [20] was inactive.
Take `c1ccc2c(NCCc3cnc[nH]3)nnc(NCCc3cnc[nH]3)c2c1`: the results for the IC50 in [3] and in [12] were 125 µM and 324 µM, respectively. In addition, the selectivity ratio worked out at 14.4 in [8], 17.9 in [9], 21.3 in data set [10] and 24.9 in data set [11].
Regarding `O=C(Cn1ccnc1[N+](=O)[O-])NCc1ccccc1` [BENZNIDAZOLE], the Activity in [22] turned out to be 36%; in data set [24], 16.7%; in data set [26], 15.3%. Besides, in data set [23], the result was Active. In addition, the mortality at 960 h in data set [25] worked out at 20%. The “inhibition (INH)” value in data set [5] turned out to be 41.6%; in data set [6] it was 12.5%; in data set [7], 39.4%. The 50% inhibitory concentration (IC50) in [13] stood at 16.4 µM; in data set [15], 18.9 µM; in data set [16], 15.9 µM.
As for `c1ccc2c(NCCc3c[nH]cn3)nnc(NCCc3c[nH]cn3)c2c1`, the outcome in data set [1] was Active. The Ratio IC50 in data set [2] was found to be 2.6. The IC50 was determined as 48 µM in data set [4]; 22.5 µM in data set [13]; 18.1 µM in [14]; 15.2 µM in [15]; 13 µM in [16]. For the same compound, the “inhibition (INH)” value in data set [5] turned out to be 63.8%; in data set [6], 48.7%; in data set [7] it was 65.1%. The Activity in data set [17] is -10%; in [21], -15%. For the same compound, the result in data set [18], in [19] and in data set [20] was inactive.

For the origin of these results see ChEMBL document CHEMBL2176896, “Phthalazine derivatives containing imidazole rings behave as Fe-SOD inhibitors and show remarkable anti-T. cruzi activity in immunodeficient-mouse mode of infection” (J Med Chem, 2012).
